Consider two molecules from paper PMC8502542 (International Journal of Nanomedicine, 2021).

For data set [1], the system named is MIA PaCa-2 cell line. Nature of the data set: MTT cytotoxicity and combination index. It counts as cell-based, human. To be noted: MIA PaCa-2, MTT, 72 hours. An outline of the steps:
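MIA PaCa-2 (ATCC) seeded at 3×10^3 cells/well and grown 24 h at 37°C, 5% CO2. Exposed 72 h to test compound (DMSO solution, solvent-based, or albumin nanoparticle form) at 0.01, 0.1, 1, 5, 10, 50, 100 and 1000 ng/mL. MTT (0.5 mg/mL) added for 2 h, formazan dissolved in DMSO, A550 read. Survival expressed as % of control wells.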

For data set [2] the following is noted: plasma, after administration; cited from earlier work.

As to `CC(C)C[C@H](NC(=O)[C@H](CCc1ccccc1)NC(=O)CN1CCOCC1)C(=O)N[C@@H](Cc1ccccc1)C(=O)N[C@@H](CC(C)C)C(=O)[C@@]1(C)CO1` [CFZfree, carfilzomib], the “IC50, weight ratio CFZ:PTX 1: 0” value in data set [1] (CFZ form alone) is 8.90 ng/mL. The “initial half-life (T1/2,initial)” value in data set [2] was less than 20 min.
Consider `CC(=O)O[C@H]1C(=O)[C@@]2(C)[C@H]([C@H](OC(=O)c3ccccc3)[C@]3(O)C[C@H](OC(=O)[C@H](O)[C@@H](NC(=O)c4ccccc4)c4ccccc4)C(C)=C1C3(C)C)[C@]1(OC(C)=O)CO[C@@H]1C[C@@H]2O` [PTXfree, paclitaxel], for which the “IC50, weight ratio CFZ:PTX 0: 1” value in data set [1] (PTX form alone) is listed as 0.44 ng/mL.
